Test results reported in ChEMBL document CHEMBL1153560, “In vitro activities of doripenem and six comparator drugs against 423 aerobic and anaerobic bacterial isolates from infected diabetic foot wounds” (2008).

Legend:
Type in all cases: functional
Lacrimispora sphenoides [1] = test: Antibacterial activity against Clostridium sphenoides isolated from patient with diabetic foot infection assessed as percent resistant isolates after 44 to 48 hrs by agar dilution method
How it was run: (§1)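 Agar dilution per CLSI M11-A7. Twofold drug dilutions made on the test day and added to molten agar. Replicator-applied inoculum of 10^5 CFU/spot. Drug-free control plates inoculated before and after each drug set. Incubation at 37°C for 44 to 48 h, anaerobic chamber. MIC taken as the lowest concentration giving no growth or a marked change in growth versus controls.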

[2] = test system: Bacteroides thetaiotaomicron; test: Antibacterial activity against Bacteroides thetaiotaomicron isolated from patient with diabetic foot infection after 44 to 48 hrs by agar dilution method
How it was run: (§2)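 CLSI M11-A7 agar dilution: serial twofold drug dilutions made on the test day and added to molten agar. Spots of 10^5 CFU were applied by replicator, with drug-free control plates inoculated before and after each set. Incubation was 44 to 48 h at 37°C in an anaerobic chamber. MIC was the lowest concentration giving no growth or a marked change in growth versus controls.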

Parvimonas micra = test: Antibacterial activity against Peptostreptococcus micros isolated from patient with diabetic foot infection after 44 to 48 hrs by agar dilution method; how it was run: as §2
Anaerococcus vaginalis [3] = test: Antibacterial activity against Anaerococcus vaginalis isolated from patient with diabetic foot infection assessed as percent resistant isolates after 44 to 48 hrs by agar dilution method; how it was run: as §1
Cutibacterium acnes = test: Antibacterial activity against Propionibacterium acnes isolated from patient with diabetic foot infection after 44 to 48 hrs by agar dilution method; how it was run: as §2
Bacteroides fragilis [4] = test: Antibacterial activity against Bacteroides fragilis isolated from patient with diabetic foot infection assessed as percent resistant isolates after 44 to 48 hrs by agar dilution method; how it was run: as §1
Bacteroides ovatus [5] = test: Antibacterial activity against Bacteroides ovatus isolated from patient with diabetic foot infection assessed as percent resistant isolates after 44 to 48 hrs by agar dilution method; how it was run: as §1
Prevotella bivia [6] = test: Antibacterial activity against Prevotella bivia isolated from patient with diabetic foot infection assessed as percent resistant isolates after 44 to 48 hrs by agar dilution method; how it was run: as §1
Finegoldia magna [7] = test: Antibacterial activity against Finegoldia magna isolated from patient with diabetic foot infection assessed as percent resistant isolates after 44 to 48 hrs by agar dilution method; how it was run: as §1
[8] = test system: Enterocloster clostridioformis; test: Antibacterial activity against Clostridium clostridioforme isolated from patient with diabetic foot infection assessed as percent resistant isolates after 44 to 48 hrs by agar dilution method; how it was run: as §1
Porphyromonas somerae = test: Antibacterial activity against Porphyromonas somerae isolated from patient with diabetic foot infection assessed as percent resistant isolates after 44 to 48 hrs by agar dilution method; how it was run: as §1
Bacteroides fragilis [9] = test: Antibacterial activity against Bacteroides fragilis isolated from patient with diabetic foot infection after 44 to 48 hrs by agar dilution method; how it was run: as §2
[10] = test system: Enterocloster clostridioformis; test: Antibacterial activity against Clostridium clostridioforme isolated from patient with diabetic foot infection after 44 to 48 hrs by agar dilution method; how it was run: as §2
[11] = test system: Clostridium malenominatum; test: Antibacterial activity against Clostridium malenominatum isolated from patient with diabetic foot infection assessed as percent resistant isolates after 44 to 48 hrs by agar dilution method; how it was run: as §1
Prevotella bivia [12] = test: Antibacterial activity against Prevotella bivia isolated from patient with diabetic foot infection after 44 to 48 hrs by agar dilution method; how it was run: as §2
Bacteroides ovatus [13] = test: Antibacterial activity against Bacteroides ovatus isolated from patient with diabetic foot infection after 44 to 48 hrs by agar dilution method; how it was run: as §2
Parabacteroides merdae = test: Antibacterial activity against Parabacteroides merdae isolated from patient with diabetic foot infection assessed as percent resistant isolates after 44 to 48 hrs by agar dilution method; how it was run: as §1
[Clostridium] innocuum [14] = Antibacterial activity against Clostridium innocuum isolated from patient with diabetic foot infection assessed as percent resistant isolates after 44 to 48 hrs by agar dilution method; how it was run: as §1
Phocaeicola vulgatus [15] = test: Antibacterial activity against Bacteroides vulgatus isolated from patient with diabetic foot infection assessed as percent resistant isolates after 44 to 48 hrs by agar dilution method; how it was run: as §1
Clostridium cadaveris = test: Antibacterial activity against Clostridium cadaveris isolated from patient with diabetic foot infection after 44 to 48 hrs by agar dilution method; how it was run: as §2
[Clostridium] innocuum [16] = Antibacterial activity against Clostridium innocuum isolated from patient with diabetic foot infection after 44 to 48 hrs by agar dilution method; how it was run: as §2
Anaerococcus prevotii = test: Antibacterial activity against Anaerococcus prevotii isolated from patient with diabetic foot infection after 44 to 48 hrs by agar dilution method; how it was run: as §2
Phocaeicola vulgatus [17] = test: Antibacterial activity against Bacteroides vulgatus isolated from patient with diabetic foot infection after 44 to 48 hrs by agar dilution method; how it was run: as §2
Finegoldia magna [18] = test: Antibacterial activity against Finegoldia magna isolated from patient with diabetic foot infection after 44 to 48 hrs by agar dilution method; how it was run: as §2
[19] = test system: Peptoniphilus asaccharolyticus; test: Antibacterial activity against Peptoniphilus asaccharolyticus isolated from patient with diabetic foot infection assessed as percent resistant isolates after 44 to 48 hrs by agar dilution method; how it was run: as §1
Bacteroides caccae [20] = test: Antibacterial activity against Bacteroides caccae isolated from patient with diabetic foot infection after 44 to 48 hrs by agar dilution method; how it was run: as §2
Bacteroides caccae [21] = test: Antibacterial activity against Bacteroides caccae isolated from patient with diabetic foot infection assessed as percent resistant isolates after 44 to 48 hrs by agar dilution method; how it was run: as §1
[22] = test system: Porphyromonas asaccharolytica; test: Antibacterial activity against Porphyromonas asaccharolyticus isolated from patient with diabetic foot infection assessed as percent resistant isolates after 44 to 48 hrs by agar dilution method; how it was run: as §1
[23] = test system: Parabacteroides distasonis; test: Antibacterial activity against Parabacteroides distasonis isolated from patient with diabetic foot infection after 44 to 48 hrs by agar dilution method; how it was run: as §2
[24] = test system: Porphyromonas asaccharolytica; test: Antibacterial activity against Porphyromonas asaccharolyticus isolated from patient with diabetic foot infection after 44 to 48 hrs by agar dilution method; how it was run: as §2
[25] = test system: Bacteroides thetaiotaomicron; test: Antibacterial activity against Bacteroides thetaiotaomicron isolated from patient with diabetic foot infection assessed as percent resistant isolates after 44 to 48 hrs by agar dilution method; how it was run: as §1
Lacrimispora sphenoides [26] = test: Antibacterial activity against Clostridium sphenoides isolated from patient with diabetic foot infection after 44 to 48 hrs by agar dilution method; how it was run: as §2
[27] = test system: Clostridium malenominatum; test: Antibacterial activity against Clostridium malenominatum isolated from patient with diabetic foot infection after 44 to 48 hrs by agar dilution method; how it was run: as §2
[28] = test system: Peptostreptococcus anaerobius; test: Antibacterial activity against Peptostreptococcus anaerobius isolated from patient with diabetic foot infection after 44 to 48 hrs by agar dilution method; how it was run: as §2
[29] = test system: Peptoniphilus asaccharolyticus; test: Antibacterial activity against Peptoniphilus asaccharolyticus isolated from patient with diabetic foot infection after 44 to 48 hrs by agar dilution method; how it was run: as §2
Bacteroides stercoris = test: Antibacterial activity against Bacteroides stercoris isolated from patient with diabetic foot infection assessed as percent resistant isolates after 44 to 48 hrs by agar dilution method; how it was run: as §1
Anaerococcus vaginalis [30] = test: Antibacterial activity against Anaerococcus vaginalis isolated from patient with diabetic foot infection after 44 to 48 hrs by agar dilution method; how it was run: as §2

Cc1ncc([N+](=O)[O-])n1CCO [METRONIDAZOLE]
2 mg/L: MIC90 [29]
1 mg/L: MIC90 [2] | MIC90 (Parvimonas micra) | MIC90 (Bacteroides fragilis [9]) | MIC90 (Bacteroides ovatus [13]) | MIC90 (Anaerococcus prevotii) | MIC90 (Phocaeicola vulgatus [17]) | MIC90 (Finegoldia magna [18]) | MIC90 (Bacteroides caccae [20]) | MIC90 [23] | MIC90 [28]
0%: Activity (Lacrimispora sphenoides [1]) | Activity (Anaerococcus vaginalis [3]) | Activity (Bacteroides fragilis [4]) | Activity (Bacteroides ovatus [5]) | Activity (Prevotella bivia [6]) | Activity (Finegoldia magna [7]) | Activity [8] | Activity (Porphyromonas somerae) | Activity [11] | Activity (Parabacteroides merdae) | Activity ([Clostridium] innocuum [14]) | Activity (Phocaeicola vulgatus [15]) | Activity [19] | Activity (Bacteroides caccae [21]) | Activity [22] | Activity [25] | Activity (Bacteroides stercoris)
0.25 mg/L: MIC50 (Parvimonas micra) | MIC90 [10] | MIC90 (Clostridium cadaveris) | MIC90 ([Clostridium] innocuum [16]) | MIC90 [24] | MIC90 (Lacrimispora sphenoides [26]) | MIC90 [27] | MIC50 [28]
4 mg/L: MIC50 (Prevotella bivia [12]) | MIC90 (Prevotella bivia [12])
0.125 mg/L: MIC50 [10] | MIC50 (Clostridium cadaveris) | MIC50 ([Clostridium] innocuum [16]) | MIC50 (Lacrimispora sphenoides [26]) | MIC50 [27]
0.05 mg/L: MIC50 [24]
0.5 mg/L: MIC50 [2] | MIC50 (Bacteroides fragilis [9]) | MIC50 (Bacteroides ovatus [13]) | MIC50 (Anaerococcus prevotii) | MIC50 (Phocaeicola vulgatus [17]) | MIC50 (Finegoldia magna [18]) | MIC50 (Bacteroides caccae [20]) | MIC50 [23] | MIC50 [29] | MIC50 (Anaerococcus vaginalis [30])
> 32 mg/L: MIC50 (Cutibacterium acnes) | MIC90 (Cutibacterium acnes)
